Measurements as given in ChEMBL document CHEMBL4513216, “Probing the Open Global Health Chemical Diversity Library for Multistage-Active Starting Points for Next-Generation Antimalarials” (ACS Infect Dis, 2020).

Assay: Toxicity liver stage against HepG2, at 10uM
Assay type: cell-based
Set-up: test concentration 10 uM, cell line HepG2-A16-CD81EGFP
Conditions: human, HepG2-A16-CD81EGFP cells; read-out: INHIBITION
How it was run: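 Uninfected HepG2-A16-CD81EGFP cells, 3 × 10^3 per well, 1536-well, plated on prespotted compound at 10 μM final, parasite-free screening media added to match infected plates; puromycin 10 μM positive, DMSO 0.5% negative; run in parallel with 48 h PbLuc assay at 37 °C, 5% CO2; viability by CellTiter-Glo luminescence, normalized to controls.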

In the case of `O=C1CO[C@H]2CN(S(=O)(=O)c3ccccc3)C[C@H]2N1c1ccccc1`, the cytotoxicity at 10 µM was -2.6%.
Work on `O=C1N[C@@H]2CCN(C(=O)C3CC3)[C@@H]2C(=O)N1c1ccc(F)cc1` yielded a cytotoxicity at 10 µM of -1.8%.
Work on `O=C1N[C@@H]2CCN(C(=O)c3ccccc3)[C@@H]2C(=O)N1Cc1ccccc1` yielded a cytotoxicity at 10 µM of -1.84%.
Compound `COc1ccc(Nc2nc(N)c(C(C)=O)s2)cc1Cl` has a cytotoxicity at 10 µM of 0.833%.
`CNC(=O)c1cnc2c(C)csc2c1` gave a cytotoxicity at 10 µM of -22.3%.
With `O=C1CCC2(CCN(Cc3ccsc3)CC2)N1Cc1ccccc1` the cytotoxicity at 10 µM was 0.552%.
`O=C([C@H]1CCCO1)N1CCC2(CC1)C(=O)N(CC1CC1)c1ccccc12` showed a cytotoxicity at 10 µM of 8.5%.
`CN(C)CCN1CCN(C)C2(CCN(c3nccs3)CC2)C1=O` gave a cytotoxicity at 10 µM of -1.92%.
For `CC1CCN(S(=O)(=O)c2cccn(CC(=O)N3CCOCC3)c2=O)CC1`, the cytotoxicity at 10 µM was 2.11%.
`O=C(CCCC(=O)NCc1cccc(Br)c1)NCCN1CCCC1` gave a cytotoxicity at 10 µM of -7.47%.
`Cc1cccc2c1ccn2CCC(=O)O` gave a cytotoxicity at 10 µM of 7.47%.
In the case of `Cc1noc(C)c1C(=O)N[C@@H]1CCC[C@@H](Oc2ccccc2)[C@@H]1O`, the cytotoxicity at 10 µM was 4.72%.
Compound `CS(=O)(=O)N1CCCC(n2nnn(-c3ccccc3)c2=O)C1` (configuration not stated) has a cytotoxicity at 10 µM of -6.17%.
`COCCNC(=O)C1(CCCc2cccnc2)CCCN1C` (configuration not stated) showed a cytotoxicity at 10 µM of 20.1%.
`CCCC(=O)N1CCCC(C(=O)c2cnn(-c3ccc(F)cc3)c2N)C1` (configuration not stated) showed a cytotoxicity at 10 µM of 4.67%.
Compound `O=C(O)CCCC(=O)NCC1(O)CCN(c2ccnc3cccnc23)C1` (configuration not stated) has a cytotoxicity at 10 µM of 5.09%.
For `CN(C)c1nccnc1C1CCN(C2CCCCC2O)CC1` (configuration not stated), the cytotoxicity at 10 µM was 8.12%.
Compound `O=C1CCC[C@]2(CN(S(=O)(=O)N3CCCCC3)C[C@H]2c2cccnc2)N1` has a cytotoxicity at 10 µM of -0.217%.
For `CN(C)Cc1ccnc(C2CN(CCc3ccccc3)CCO2)n1` (configuration not stated), the cytotoxicity at 10 µM was -16.5%.
`C[C@]1(O)CN(Cc2cccc(C(=O)O)c2)CC[C@@H]1Oc1cccc(F)c1` showed a cytotoxicity at 10 µM of -5.64%.
In the case of `CCCn1cc(C(=O)N2CCCC(Cc3nccs3)C2)cn1` (configuration not stated), the cytotoxicity at 10 µM was -11.4%.
For `CC(C)n1cc(C(=O)N2Cc3ccccc3OC3(CCOCC3)C2)cn1`, the cytotoxicity at 10 µM was 6.61%.
`O=C(NC1CC1)C1CCc2nnc(-c3cccc(C(F)(F)F)c3)n21` (configuration not stated) gave a cytotoxicity at 10 µM of 8.6%.
`CN(C)C(=O)c1nc(-c2ccc(S(C)(=O)=O)cc2)c2ccccn12` showed a cytotoxicity at 10 µM of 8.77%.
Compound `COc1c(C(=O)NC(C)Cc2ccccc2Cl)c(C)nn1C` (configuration not stated) has a cytotoxicity at 10 µM of -0.686%.
Work on `CC(NCc1nnc2n1CCCC2)c1nc(-c2cccs2)no1` (configuration not stated) yielded a cytotoxicity at 10 µM of -39.5%.
Compound `Cc1ccc2c(c1)C(NCc1ccccn1)CC2` (configuration not stated) has a cytotoxicity at 10 µM of 5.47%.
`Cc1ccc(C(C)(O)CNC(=O)CCn2ccnc2C(C)C)o1` (configuration not stated) gave a cytotoxicity at 10 µM of 8.53%.
In the case of `CN(CCn1cnnc1)C(=O)c1ccnc(OC2CCC2)c1`, the cytotoxicity at 10 µM was 5.1%.
`CCCc1n[nH]c(C2CN(C(=O)Cc3ccc(C)nc3)CCO2)n1` (configuration not stated) gave a cytotoxicity at 10 µM of 6.73%.
With `Cc1cnn(CC2CCCN2C(=O)CCc2c(C)noc2C)c1` (configuration not stated) the cytotoxicity at 10 µM was -5.81%.
Work on `COc1cccc2c1N(Cc1noc(C3CC3)n1)CCC2` yielded a cytotoxicity at 10 µM of -5.59%.
In the case of `N#Cc1c(N2CCCN(C3CCOCC3)CC2)nc2ccccn12`, the cytotoxicity at 10 µM was 14.7%.
With `CC(C)C(NC(=O)NCc1cccnc1N(C)C)c1cccs1` (configuration not stated) the cytotoxicity at 10 µM was -1.86%.
Compound `CC(=O)c1ccc(CNC(=O)c2c(C)cc(C)cc2C)nc1C` has a cytotoxicity at 10 µM of 9.31%.
`Cc1ccc(CNC(=O)N2CCCCC2CCNS(C)(=O)=O)cc1` (configuration not stated) gave a cytotoxicity at 10 µM of -0.524%.
For `Cc1nn(C)c(C)c1C(=O)N1CCOCC1CC(=O)c1ccco1` (configuration not stated), the cytotoxicity at 10 µM was -11.4%.
Work on `CS(=O)(=O)N1CCO[C@@H]2CN(C(=O)c3ccnnc3)C[C@@H]2C1` yielded a cytotoxicity at 10 µM of 5.97%.
In the case of `CC(C)NC(=O)C1CN(C(=O)Nc2ccccc2)CC12CCOCC2` (configuration not stated), the cytotoxicity at 10 µM was 4.58%.
`COc1cc(-c2cc(N)ncn2)cc(OC)c1OC` showed a cytotoxicity at 10 µM of -5.11%.
`CC(C)Nc1cc(N2CCCC3(CN(C)C(=O)O3)C2)ncn1` (configuration not stated) gave a cytotoxicity at 10 µM of -53%.
In the case of `CCN1CC(C(=O)NCc2noc(Cc3ccccc3)n2)CCC1=O` (configuration not stated), the cytotoxicity at 10 µM was -4.7%.
Work on `O=C1COc2ccccc2N1CCCn1cnnn1` yielded a cytotoxicity at 10 µM of 6.05%.
In the case of `CC(C)(N)c1cn(C2CCN(C(=O)CCC3CCCCC3)CC2)nn1`, the cytotoxicity at 10 µM was -6.53%.
Work on `COc1ccccc1-n1nc(C(C)C)nc1Cc1nnc(N)s1` yielded a cytotoxicity at 10 µM of 6.48%.
With `Cc1cccc(C(C(=O)NCCc2nc(C)cc(=O)[nH]2)N(C)C)c1` (configuration not stated) the cytotoxicity at 10 µM was -6.24%.
In the case of `O=C(c1cnc(O)cn1)N1CCCC1c1nc2cc(F)ccc2[nH]1` (configuration not stated), the cytotoxicity at 10 µM was 7.72%.
With `c1ccc(CN2CCC(NCCSc3cnn[nH]3)CC2)cc1` the cytotoxicity at 10 µM was -5.16%.
`Cc1cc(C)c2nc(CNC3CCCNC3=O)cc(O)c2c1` (configuration not stated) gave a cytotoxicity at 10 µM of 5.84%.
With `C[C@@H]1CN(c2ccc(Cl)cn2)CC[C@@]1(O)C1CCOCC1` the cytotoxicity at 10 µM was -2.54%.
In the case of `COc1cc(-n2ccnc2-c2ccc(C(=O)O)s2)ccc1NC(C)=O`, the cytotoxicity at 10 µM was 2.74%.
Work on `COCCN(C)C[C@@H]1CN(C(=O)c2sc3ccccc3c2C)C[C@@H]1CO` yielded a cytotoxicity at 10 µM of -7.13%.
In the case of `O=C(Nc1cnc2n1CCCC2)c1cccc(-n2cnnc2)c1`, the cytotoxicity at 10 µM was -4.34%.
`CCc1cc(-c2cc[nH]n2)nc(N2CCOCC2)n1` gave a cytotoxicity at 10 µM of 7.04%.
With `Cc1[nH]c2c(F)cccc2c1CC(=O)N1CCCC(N)CC1` (configuration not stated) the cytotoxicity at 10 µM was 3.26%.
`CCCC1(CO)CCCN(C(=O)CN2CCN(CC)CC2)C1` (configuration not stated) showed a cytotoxicity at 10 µM of 0.854%.
For `COCc1ncc(CN2CC[C@@H](NC(=O)c3cccnc3)[C@H](O)C2)cn1`, the cytotoxicity at 10 µM was -7.28%.
Compound `CCNc1ncc(C(=O)N2CCC(c3ccccc3C(=O)O)C2)cn1` (configuration not stated) has a cytotoxicity at 10 µM of -6.41%.
In the case of `c1coc(-c2nnc(CN3CCCC3Cn3cncn3)o2)c1` (configuration not stated), the cytotoxicity at 10 µM was -5.46%.
For `CCOCC(=O)N1CSCC1C(=O)N(C)Cc1ccco1` (configuration not stated), the cytotoxicity at 10 µM was -11%.
In the case of `CS(=O)(=O)N1CCN(C(=O)CCn2cccn2)CC1`, the cytotoxicity at 10 µM was -8.39%.
In the case of `Cc1csc(N2CCCN(C(=O)C(C)n3cncn3)CC2)n1` (configuration not stated), the cytotoxicity at 10 µM was -3.6%.
Compound `O=C(Nc1nccs1)NC1CCN(Cc2ccccn2)CC1` has a cytotoxicity at 10 µM of -5.72%.
For `c1coc(-c2noc(CN3CCCCC3Cn3cncn3)n2)c1` (configuration not stated), the cytotoxicity at 10 µM was -0.915%.
With `Cc1cnn(CC2CCCCN2CCS(C)(=O)=O)c1` (configuration not stated) the cytotoxicity at 10 µM was -13.7%.
With `Cc1nc(C)n(CC2CCCN2Cc2nc(C)c3ccccc3n2)n1` (configuration not stated) the cytotoxicity at 10 µM was -12.4%.
`Cc1cnn(CC2CCCN2C(=O)Cc2ccc(C)nc2)c1` (configuration not stated) gave a cytotoxicity at 10 µM of -1.64%.
Compound `Cc1cc(C)n(C2CN(CC(=O)NC(C3CC3)C3CC3)C2)n1` has a cytotoxicity at 10 µM of -9.8%.
With `CN(C)c1ccc(NC(=O)NCc2cccnc2N(C)C)cn1` the cytotoxicity at 10 µM was -20.9%.
`O=C(NCc1ccccn1)NCc1ccc(Cl)s1` showed a cytotoxicity at 10 µM of -7.52%.
For `CCc1nc(CN2CCCN(C(=O)CC3CCCC3)CC2)cs1`, the cytotoxicity at 10 µM was -25.2%.
In the case of `O=C(NCCN1CCCc2ccccc21)c1scnc1Cl`, the cytotoxicity at 10 µM was -3.41%.
Work on `CCCc1n[nH]c(C2CN(CCNS(=O)(=O)CC)CCO2)n1` (configuration not stated) yielded a cytotoxicity at 10 µM of 2.43%.
Work on `O=C(NCC(=O)N1CCCCC1)c1ccoc1` yielded a cytotoxicity at 10 µM of -6.07%.
With `CC(C)c1cc(NC(=O)CN2CCC(N3CCNC3=O)CC2)on1` the cytotoxicity at 10 µM was -10.7%.
Work on `Cc1cnn(CC2CCCCN2Cc2nnc(C3CC3)n2C)c1` (configuration not stated) yielded a cytotoxicity at 10 µM of 2.36%.
`Cc1nc(CN2CCOC(CN(C)c3cccnn3)C2)cs1` (configuration not stated) showed a cytotoxicity at 10 µM of 0.938%.
For `CN(C)c1ncc(-c2cccc(C(N)=O)c2)c(C2CNCCO2)n1` (configuration not stated), the cytotoxicity at 10 µM was -2.77%.
Work on `Cc1nc(C2CCNC2)nc2c1CCC(=O)N2C` (configuration not stated) yielded a cytotoxicity at 10 µM of 3.77%.
With `O=C1CCCC2(CCN(C(=O)c3ccccn3)CC2)N1` the cytotoxicity at 10 µM was 3.03%.
Compound `COCC1CC2(CCN(C(=O)c3ccco3)CC2)CN1C(C)C` (configuration not stated) has a cytotoxicity at 10 µM of 4.71%.
In the case of `O=C1CC[C@H]2[C@@H](CCN2Cc2ccco2)N1`, the cytotoxicity at 10 µM was 2.82%.
